{"data": "Results pooled from the literature", "observed": "cell growth or viability"}
{"Compound": "CCCCCCCCCCCCCCCCCCOc1ccc(CC(=O)OCC[N+]2(C)CCOCC2)cc1", "cell line": "NCI-H522", "technique": "SRB", "tested at": "10 µM", "measurement": "inhibition", "result": "5.79%"}
{"Compound": "CN(C)CCNC(=O)c1ccc(-c2nc3ccc4[nH]ncc4c3c3c2CCCC3)c(F)c1", "cell line": "EOL1", "time": "72 h", "measurement": "GI50", "result": "42 nM"}
{"Compound": "CNCCC(=O)Nc1ccccc1/N=c1\\cc(-c2ccc3nc(N)oc3c2)oc2ccccc12", "cell line": "A549", "technique": "CCK-8", "tested at": "1 µM", "measurement": "inhibition", "result": "7.88%"}
{"Compound": "CCCCCCCCCCCCCCCCCCOc1ccccc1CC(=O)OCCC[N+](C)(C)C", "cell line": "NCI-H522", "technique": "SRB", "tested at": "10 µM", "measurement": "inhibition", "result": "63.7%"}
{"Compound": "NC(=O)C1CCCN1C(=O)Nc1ccccc1/N=c1\\cc(-c2ccc3c(c2)OCCO3)oc2cc(F)ccc12 (stereo not shown)", "cell line": "A549", "technique": "CCK-8", "tested at": "1 µM", "measurement": "inhibition", "result": "-1.31%"}
{"Compound": "Cc1n[nH]c2ccc3nc(-c4ccc(C(=O)NCCN(C)C)cc4F)c4c(c3c12)CCCC4", "cell line": "EOL1", "time": "72 h", "measurement": "GI50", "result": "89 nM"}
{"Compound": "CCCCCCCCCCCCCCCCCCOc1cccc(CC(=O)OCC[N+]2(C)CCCCC2)c1", "cell line": "NCI-H522", "technique": "SRB", "tested at": "10 µM", "measurement": "inhibition", "result": "28.5%"}
{"Compound": "C=C(NC(=O)C(=C)NC(=O)c1csc(C2=N[C@@H]3c4csc(n4)[C@H]4NC(=O)c5csc(n5)[C@H]([C@](C)(O)[C@@H](C)O)NC(=O)[C@H]5CSC(=N5)/C(=C/C)NC(=O)[C@H]([C@@H](C)O)NC(=O)c5csc(n5)[C@]3(CC2)NC(=O)[C@H](C)NC(=O)C(=C)NC(=O)[C@H](C)NC(=O)[C@H]([C@@H](C)CC)N[C@@H]2C=Cc3c([C@H](C)O)cc(nc3[C@H]2O)C(=O)O[C@@H]4C)n1)C(N)=O", "cell line": "PC-3", "measurement": "EC50", "result": "54600 nM"}
{"Compound": "CCCCCCCCCCCCCCCCCCOc1ccc(CC(=O)OCCC[N+](C)(C)C)cc1", "cell line": "NCI-H522", "technique": "SRB", "tested at": "10 µM", "measurement": "inhibition", "result": "21.6%"}
{"Compound": "CCCS(=O)(=O)Oc1cc(C=NNC(=O)c2nc3ccccc3s2)ccc1OC", "cell line": "PC-3", "technique": "MTT", "tested at": "100 µM", "time": "48 h", "measurement": "cell death", "result": "33%"}
{"Compound": "CCCCCCCCCCCCCCCCCCOc1ccc(CC(=O)OCC[N+](C)(C)C)cc1", "cell line": "NCI-H522", "technique": "SRB", "tested at": "10 µM", "measurement": "inhibition", "result": "4.28%"}
{"Compound": "Cc1n[nH]c2ccc3nc(-c4ccc(C(=O)NCCN(C)C)cc4F)c4c(c3c12)CCCCC4", "cell line": "EOL1", "time": "72 h", "measurement": "GI50", "result": "72 nM"}
{"Compound": "O=c1[nH]cc(F)c(=O)[nH]1", "cell line": "PC-3", "technique": "MTT", "tested at": "100 µM", "time": "48 h", "measurement": "cell death", "result": "10.7%"}
{"Compound": "CCCCCCCCCCCCCCCCCCOc1ccc(CC(=O)OCC[N+](CC)(CC)CC)cc1", "cell line": "NCI-H522", "technique": "SRB", "tested at": "10 µM", "measurement": "inhibition", "result": "26.6%"}
{"Compound": "NCCC(=O)Nc1ccccc1/N=c1\\cc(-c2ccc3c(c2)OCCO3)oc2cc(F)ccc12", "cell line": "A549", "technique": "CCK-8", "tested at": "1 µM", "measurement": "inhibition", "result": "-8.9%"}
{"Compound": "Cc1nc(Nc2ncc(C(=O)Nc3c(C)cccc3Cl)s2)cc(N2CC[C@H](O)C2)n1", "cell line": "WSU-NHL", "technique": "ATP luminescence", "tested at": "10 µM", "time": "72 h", "measurement": "inhibition", "result": "91%"}
{"Compound": "CCCCCCCCCCCCCCCCCCOc1ccc(CC(=O)OCC[N+]2(C)CCCC2)cc1", "cell line": "NCI-H522", "technique": "SRB", "tested at": "10 µM", "measurement": "inhibition", "result": "3.23%"}
{"Compound": "COc1ccc(C=NNC(=O)c2nc3ccccc3s2)cc1OS(C)(=O)=O", "cell line": "PC-3", "technique": "MTT", "tested at": "100 µM", "time": "48 h", "measurement": "cell death", "result": "44.5%"}
{"Compound": "Nc1nc2ccc(-c3c/c(=N\\c4ccccc4NC(=O)CCN4CCOCC4)c4ccccc4o3)cc2o1", "cell line": "A549", "technique": "CCK-8", "tested at": "1 µM", "measurement": "inhibition", "result": "16.4%"}
{"Compound": "CN(C)CCNC(=O)c1ccc(-c2nc3ccc4[nH]ncc4c3c3c2CCCC3)cc1", "cell line": "EOL1", "time": "72 h", "measurement": "GI50", "result": "149 nM"}
{"Compound": "C[C@H](Nc1ccc2c(c1)OCCn1cc(N3C(=O)OC[C@H]3C(F)F)nc1-2)C(N)=O", "cell line": "NCI-H1048", "technique": "ATP luminescence", "time": "5 days", "measurement": "EC50", "result": "0.3 nM"}
{"Compound": "NCC(=O)Nc1ccccc1/N=c1\\cc(-c2ccc3c(c2)OCCO3)oc2ccccc12", "cell line": "A549", "technique": "CCK-8", "tested at": "1 µM", "measurement": "inhibition", "result": "-0.04%"}
{"Compound": "CCCCCCCCCCCCCCCCCCOc1ccc(CC(=O)OCC[N+]2(C)CCCCC2)cc1", "cell line": "NCI-H522", "technique": "SRB", "tested at": "10 µM", "measurement": "inhibition", "result": "10.8%"}
{"Compound": "CC(C)(C)c1cc(NC(=O)Nc2ccc(-c3cn4c(n3)sc3cc(OCCN5CCOCC5)ccc34)cc2)no1", "cell line": "EOL1", "time": "72 h", "measurement": "GI50", "result": "< 0.1 nM"}
{"Compound": "NCCC(=O)Nc1ccccc1/N=c1\\cc(-c2ccc3c(c2)OCO3)oc2ccccc12", "cell line": "A549", "technique": "CCK-8", "tested at": "1 µM", "measurement": "inhibition", "result": "3.27%"}
